For assay [1], the system named is Plasmodium falciparum. Put plainly: Upregulation of selenoprotein-1 mRNA level in Plasmodium falciparum 3D7 trophozoites at 126 nM after 12 hrs by RT-qPCR analysis relative to untreated control. The assay is classed as functional. Summed up: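 Synchronized 3D7 trophozoites in RPMI/Albumax culture at 37°C under 3% O2, 3% CO2 were exposed 12, 15 or 18 h, then harvested by 0.02% saponin lysis. RNA was reverse-transcribed and analyzed by real-time PCR in quadruplicate. Quantification used ΔΔCT with 18S rRNA reference (LDH also checked), expressed as % of untreated control.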

The test system of assay [2] is Plasmodium falciparum. Nature of the assay: Downregulation of DNA-directed RNA polymerase 2 mRNA level in Plasmodium falciparum 3D7 trophozoites at 126 nM by RT-qPCR analysis relative to untreated control. It counts as functional. The method, boiled down: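 P. falciparum 3D7 trophozoites are exposed to 126 nM compound for 12, 15 or 18 h, then harvested by saponin lysis at 37°C. RNA is extracted and reverse-transcribed, and transcripts are quantified by real-time PCR in quadruplicate. Analysis uses ΔΔCT with 18S rRNA as reference (LDH also checked), expressed as % of untreated control.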
(In general: Real-time PCR tracks product formation cycle by cycle.)

Assay [3] deals with A549. Nature of the assay: Inhibition of glutathione peroxidase in human A549 cells assessed as enzyme activity at 166 µM after 24 hrs relative to untreated control. Further details: scale not given: the % may be the effect or the level left.
In assay [4] the test system is Plasmodium falciparum. Nature of the assay: Antiplasmodial activity against chloroquine-resistant Plasmodium falciparum K1 in presence of quinine. The assay is classed as functional.
The test system of assay [5] is A549. Nature of the assay: Effect on glutathione peroxidase expression in human A549 cells assessed as transcript level at 166 nM after 24 hrs by RT-qPCR analysis relative to untreated control. It counts as functional. To be noted: in the assay text read “166 µM” for “166 nM”. Summed up:
(§1)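 A549 cells are seeded at 2.5 × 10^5 per 25-cm2 well. At 40–45% confluence they are treated for 24 h with 166 or 662 μM, 158 or 315 μM, or 5 or 24 μM compound; controls receive <5% DMSO. Total RNA is DNase-treated and qRT-PCR is run in quadruplicate. Values are normalized to GAPDH and given as % of untreated control.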

Assay [6] has as its system A549. Nature of the assay: Effect on glutathione reductase expression in human A549 cells assessed as transcript level at 158 nM after 24 hrs by RT-qPCR analysis relative to untreated control. The assay is classed as functional. To be noted: in the assay text read “158 µM” for “158 nM”. Summed up:
as §1

The test system of assay [7] is A549. Put plainly: Effect on thioredoxin reductase expression in human A549 cells assessed as transcript level at 158 nM after 24 hrs by RT-qPCR analysis relative to untreated control. To be noted: in the assay text read “158 µM” for “158 nM”. The assay is classed as functional. Summed up: as §1

The structures appear in SMILES notation.

Take `O=c1oc2c(O)c(O)c(O)c3c(=O)oc4c(O)c(O)c(O)c1c4c23` [CORULEOELLAGIC ACID]: the Activity in assay [1] was 160%; in assay [2] it was 42%.

Turning to `O=c1oc2c(O)c(O)cc3c(=O)oc4c(O)c(O)cc1c4c23` [ELLAGIC ACID], the Activity in assay [3] came to 86%; in assay [5], 109%. Also, in assay [4], the FIC50 is 1.

In the case of `O=c1oc2c(O)c(O)c(O)c3c(=O)oc4c(O)c(O)cc1c4c23` [FLAVELLAGIC ACID], the Activity is 105% in assay [6] and 97% in assay [7].

The values above are taken from ChEMBL document CHEMBL1687720 (Antimicrob Agents Chemother, 2009).
